≈ marks a conversion by molar mass, not a printed value.
Assays:
Staphylococcus aureus [1] = test: Antimicrobial activity against oxacillin- and methicillin-resistant Staphylococcus aureus isolate Sa-OXA-R2 after 18 to 24 hrs by alamar blue assay; format: functional
Method in brief: (§1)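 Broth microdilution per NCCLS standard, Mueller-Hinton broth, 8-point twofold dilutions; exponentially growing cells at 5 10^5 cells/ml with compound, 18–24 h at 37 C; 20% Alamar blue added, fluorescence read; MIC90 taken as lowest concentration preventing at least 90% growth.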

Bacillus subtilis = test: Antimicrobial activity against Bacillus subtilis ATCC 23857 after 18 to 24 hrs by alamar blue assay; format: functional
Method in brief: (§2)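 Broth microdilution per NCCLS in Mueller-Hinton broth, 8-point twofold dilutions, 384-well format. Exponential-phase cells at 5 × 10^5 cells/ml incubated with compound 18–24 h at 37 °C, then 20% Alamar blue added and fluorescence read. MIC90 taken as the lowest concentration preventing at least 90% bacterial growth.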

Escherichia coli = test: Antimicrobial activity against Escherichia coli ATCC […] after 18 to 24 hrs by alamar blue assay; format: functional; details: Escherichia coli; read-out: MIC; method in brief: as §2
Pseudomonas aeruginosa = test: Antimicrobial activity against Pseudomonas aeruginosa ATCC 25619 after 18 to 24 hrs by alamar blue assay; format: functional; details: Pseudomonas aeruginosa, ATCC 25619; read-out: MIC; method in brief: as §2
Acinetobacter baumannii = test: Antimicrobial activity against Acinetobacter baumannii ATCC 49139 after 18 to 24 hrs by alamar blue assay; format: functional; details: Acinetobacter baumannii, ATCC 49139; read-out: MIC; method in brief: as §2
[2] = tested on: Stenotrophomonas maltophilia; test: Antimicrobial activity against Stenotrophomonas maltophilia ATCC 13637 after 18 to 24 hrs by alamar blue assay; format: functional; details: Stenotrophomonas maltophilia, ATCC 13637; read-out: MIC; method in brief: as §2
Serratia marcescens = test: Antimicrobial activity against Serratia marcescens ATCC 14756 after 18 to 24 hrs by alamar blue assay; format: functional; details: Serratia marcescens, ATCC 14756; read-out: MIC; method in brief: as §2
[3] = tested on: Mycolicibacterium smegmatis; test: Antimicrobial activity against Mycobacterium smegmatis BCRC 11565 after 18 to 24 hrs by alamar blue assay; format: functional; details: Mycolicibacterium smegmatis, BCRC 11565; read-out: MIC; method in brief: as §2
[4] = Inhibition of transglycosylase assessed as inhibition of NBD- labelled lipid II polymerization
Method in brief: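 100 µM NBD-labelled lipid II incubated 30 min with full-length PBP (EC, SA or Mtb) and 10 ng/µl N-acetylmuramidase in 50 mM Tris-HCl pH 8.0, 10 mM MgCl2, 0.1% Triton X-100, 10% DMSO, 15% MeOH. Supernatant run on anion-exchange HPLC with 20 mM–0.5 M ammonium acetate gradient. Inhibition calculated from substrate peak-area percentage. IC50 determined. S. aureus strains share one SA enzyme.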

Staphylococcus aureus [5] = test: Antimicrobial activity against methicillin-resistant Staphylococcus aureus isolate NTUH4722 after 18 to 24 hrs by alamar blue assay; format: functional; method in brief: as §1
Staphylococcus aureus [6] = test: Antimicrobial activity against methicillin-resistant Staphylococcus aureus ATCC 33592 after 18 to 24 hrs by alamar blue assay; format: functional; details: Staphylococcus aureus, ATCC 33592; read-out: MIC; method in brief: as §1
Staphylococcus aureus [7] = test: Antimicrobial activity against Staphylococcus aureus ATCC 29213 after 18 to 24 hrs by alamar blue assay

In the case of `O=C(Nc1cc(Cl)ccc1Oc1ccc(Br)c2ccccc12)c1cc(Cl)cc(I)c1O`, the MIC (Staphylococcus aureus [1]) is reported as no more than 0.03 µg/mL, the MIC (Bacillus subtilis) is reported as less than 0.03 µg/mL and the MIC (Escherichia coli) is reported as 8 µg/mL (≈ 12.7 µM). The MIC (Pseudomonas aeruginosa) was 16 µg/mL (≈ 25.4 µM), the MIC (Acinetobacter baumannii) was 16 µg/mL (≈ 25.4 µM) and the MIC [2] was 16 µg/mL (≈ 25.4 µM). It also gave an MIC (Serratia marcescens) of 16 µg/mL (≈ 25.4 µM), an MIC [3] of 0.5 µg/mL (≈ 0.795 µM) and an IC90 [4] of 100 µM. For the same molecule, the MIC (Staphylococcus aureus [5]) was no more than 0.03 µg/mL, the MIC (Staphylococcus aureus [6]) was 4 µg/mL (≈ 6.36 µM) and the MIC (Staphylococcus aureus [7]) was 8 µg/mL (≈ 12.7 µM).
In the case of `O=C(Nc1ccc(Oc2ccc3ccccc3c2Cl)c(Cl)c1)c1cc(Br)cc(Br)c1O`, the MIC (Staphylococcus aureus [1]) is reported as no more than 0.03 µg/mL, the MIC (Bacillus subtilis) is reported as less than 0.03 µg/mL and the MIC (Escherichia coli) is reported as 8 µg/mL (≈ 13.7 µM). For the same molecule, the MIC (Pseudomonas aeruginosa) was 16 µg/mL (≈ 27.5 µM), the MIC (Acinetobacter baumannii) was 16 µg/mL (≈ 27.5 µM) and the MIC [2] was 16 µg/mL (≈ 27.5 µM). It also gave an MIC (Serratia marcescens) of 16 µg/mL (≈ 27.5 µM), an MIC [3] of 0.5 µg/mL (≈ 0.859 µM) and an IC90 [4] of 100 µM. For the same molecule, the MIC (Staphylococcus aureus [5]) was no more than 0.03 µg/mL, the MIC (Staphylococcus aureus [6]) was no more than 2 µg/mL and the MIC (Staphylococcus aureus [7]) was no more than 2 µg/mL.
For `O=C(Nc1cc(Cl)cc(C(=O)c2ccccc2)c1Cl)c1cc(Br)cc(Br)c1O`, the MIC (Staphylococcus aureus [1]) was 4 µg/mL (≈ 7.35 µM), the MIC (Bacillus subtilis) was less than 0.03 µg/mL and the MIC (Escherichia coli) was 8 µg/mL (≈ 14.7 µM). It also gave an MIC (Pseudomonas aeruginosa) of 16 µg/mL (≈ 29.4 µM), an MIC (Acinetobacter baumannii) of 16 µg/mL (≈ 29.4 µM) and an MIC [2] of 16 µg/mL (≈ 29.4 µM). For the same molecule, the MIC (Serratia marcescens) was 16 µg/mL (≈ 29.4 µM), the MIC [3] was 0.5 µg/mL (≈ 0.919 µM) and the IC90 [4] was 100 µM. For the same molecule, the MIC (Staphylococcus aureus [5]) was 4 µg/mL (≈ 7.35 µM), the MIC (Staphylococcus aureus [6]) was 8 µg/mL (≈ 14.7 µM) and the MIC (Staphylococcus aureus [7]) was 1 µg/mL (≈ 1.84 µM).
For `O=C(Nc1ccc(Sc2nc3ccccc3s2)c(Cl)c1)c1cc(Cl)cc(Cl)c1O`, the MIC (Staphylococcus aureus [1]) was no more than 0.03 µg/mL, the MIC (Bacillus subtilis) was less than 0.03 µg/mL and the MIC (Escherichia coli) was 8 µg/mL (≈ 16.6 µM). The MIC (Pseudomonas aeruginosa) was 16 µg/mL (≈ 33.2 µM), the MIC (Acinetobacter baumannii) was 16 µg/mL (≈ 33.2 µM) and the MIC [2] was 16 µg/mL (≈ 33.2 µM). The MIC (Serratia marcescens) was 16 µg/mL (≈ 33.2 µM), the MIC [3] was 0.5 µg/mL (≈ 1.04 µM) and the IC90 [4] was greater than 100 µM. The MIC (Staphylococcus aureus [5]) was no more than 0.03 µg/mL, the MIC (Staphylococcus aureus [6]) was 4 µg/mL (≈ 8.3 µM) and the MIC (Staphylococcus aureus [7]) was 8 µg/mL (≈ 16.6 µM).
`O=C(Nc1ccc(S(=O)(=O)c2nc3ccccc3s2)c(Cl)c1)c1cc(Cl)cc(Cl)c1O` gave an MIC (Staphylococcus aureus [1]) of no more than 0.03 µg/mL, an MIC (Bacillus subtilis) of less than 0.03 µg/mL and an MIC (Escherichia coli) of 8 µg/mL (≈ 15.6 µM). For the same molecule, the MIC (Pseudomonas aeruginosa) was 16 µg/mL (≈ 31.1 µM), the MIC (Acinetobacter baumannii) was 16 µg/mL (≈ 31.1 µM) and the MIC [2] was 16 µg/mL (≈ 31.1 µM). For the same molecule, the MIC (Serratia marcescens) was 16 µg/mL (≈ 31.1 µM), the MIC [3] was 0.5 µg/mL (≈ 0.973 µM) and the IC90 [4] was 100 µM. It also gave an MIC (Staphylococcus aureus [5]) of no more than 0.03 µg/mL, an MIC (Staphylococcus aureus [6]) of 4 µg/mL (≈ 7.78 µM) and an MIC (Staphylococcus aureus [7]) of 8 µg/mL (≈ 15.6 µM).
In the case of `O=C(c1ccc(NC(=O)c2cc(Br)cc(Br)c2O)c(Cl)c1)c1cccs1`, the MIC (Staphylococcus aureus [1]) is reported as no more than 0.03 µg/mL, the MIC (Bacillus subtilis) is reported as less than 0.03 µg/mL and the MIC (Escherichia coli) is reported as 8 µg/mL (≈ 15.5 µM). It also gave an MIC (Pseudomonas aeruginosa) of 16 µg/mL (≈ 31 µM), an MIC (Acinetobacter baumannii) of 16 µg/mL (≈ 31 µM) and an MIC [2] of 16 µg/mL (≈ 31 µM). For the same molecule, the MIC (Serratia marcescens) was 16 µg/mL (≈ 31 µM), the MIC [3] was 0.5 µg/mL (≈ 0.97 µM) and the IC90 [4] was greater than 100 µM. The MIC (Staphylococcus aureus [5]) was no more than 0.03 µg/mL, the MIC (Staphylococcus aureus [6]) was 4 µg/mL (≈ 7.76 µM) and the MIC (Staphylococcus aureus [7]) was 4 µg/mL (≈ 7.76 µM).
`O=C(c1ccc(Cl)cc1)c1cc(NC(=O)c2cc(Br)cc(Br)c2O)ccc1Br` gave an MIC (Staphylococcus aureus [1]) of no more than 0.03 µg/mL, an MIC (Bacillus subtilis) of less than 0.03 µg/mL and an MIC (Escherichia coli) of 8 µg/mL (≈ 13.6 µM). For the same molecule, the MIC (Pseudomonas aeruginosa) was 16 µg/mL (≈ 27.2 µM), the MIC (Acinetobacter baumannii) was 16 µg/mL (≈ 27.2 µM) and the MIC [2] was 16 µg/mL (≈ 27.2 µM). It also gave an MIC (Serratia marcescens) of 16 µg/mL (≈ 27.2 µM), an MIC [3] of 0.5 µg/mL (≈ 0.85 µM) and an IC90 [4] of 100 µM. For the same molecule, the MIC (Staphylococcus aureus [5]) was no more than 0.03 µg/mL, the MIC (Staphylococcus aureus [6]) was no more than 2 µg/mL and the MIC (Staphylococcus aureus [7]) was no more than 2 µg/mL.
With `O=C(Nc1ccc(Oc2cc3ccccc3cc2Cl)c(Cl)c1)c1cc(Cl)cc(I)c1O` the MIC (Staphylococcus aureus [1]) was no more than 0.03 µg/mL, the MIC (Bacillus subtilis) was less than 0.03 µg/mL and the MIC (Escherichia coli) was 8 µg/mL (≈ 13.7 µM). It also gave an MIC (Pseudomonas aeruginosa) of 16 µg/mL (≈ 27.4 µM), an MIC (Acinetobacter baumannii) of 16 µg/mL (≈ 27.4 µM) and an MIC [2] of 16 µg/mL (≈ 27.4 µM). The MIC (Serratia marcescens) was 16 µg/mL (≈ 27.4 µM), the MIC [3] was 0.5 µg/mL (≈ 0.855 µM) and the IC90 [4] was greater than 100 µM. For the same molecule, the MIC (Staphylococcus aureus [5]) was no more than 0.03 µg/mL, the MIC (Staphylococcus aureus [6]) was no more than 2 µg/mL and the MIC (Staphylococcus aureus [7]) was 4 µg/mL (≈ 6.84 µM).
`Cc1ccc(C(C)C)cc1Oc1ccc(Cl)cc1NC(=O)c1cc(Cl)cc(Br)c1O` showed an MIC (Staphylococcus aureus [1]) of no more than 0.03 µg/mL, an MIC (Bacillus subtilis) of less than 0.03 µg/mL and an MIC (Escherichia coli) of 8 µg/mL (≈ 15.7 µM). For the same molecule, the MIC (Pseudomonas aeruginosa) was 16 µg/mL (≈ 31.4 µM), the MIC (Acinetobacter baumannii) was 16 µg/mL (≈ 31.4 µM) and the MIC [2] was 16 µg/mL (≈ 31.4 µM). The MIC (Serratia marcescens) was 16 µg/mL (≈ 31.4 µM), the MIC [3] was 0.5 µg/mL (≈ 0.982 µM) and the IC90 [4] was 50 µM. The MIC (Staphylococcus aureus [5]) was no more than 0.03 µg/mL, the MIC (Staphylococcus aureus [6]) was 0.5 µg/mL (≈ 0.982 µM) and the MIC (Staphylococcus aureus [7]) was 1 µg/mL (≈ 1.96 µM).
Work on `O=C(Nc1cc(S(=O)(=O)c2ccc(Cl)cc2)ccc1Cl)c1cc(I)cc(I)c1O` yielded an MIC (Staphylococcus aureus [1]) of no more than 0.03 µg/mL, an MIC (Bacillus subtilis) of less than 0.03 µg/mL and an MIC (Escherichia coli) of 8 µg/mL (≈ 11.9 µM). It also gave an MIC (Pseudomonas aeruginosa) of 16 µg/mL (≈ 23.7 µM), an MIC (Acinetobacter baumannii) of 16 µg/mL (≈ 23.7 µM) and an MIC [2] of 16 µg/mL (≈ 23.7 µM). For the same molecule, the MIC (Serratia marcescens) was 16 µg/mL (≈ 23.7 µM), the MIC [3] was 0.5 µg/mL (≈ 0.742 µM) and the IC90 [4] was 100 µM. It also gave an MIC (Staphylococcus aureus [5]) of no more than 0.03 µg/mL, an MIC (Staphylococcus aureus [6]) of 8 µg/mL (≈ 11.9 µM) and an MIC (Staphylococcus aureus [7]) of 8 µg/mL (≈ 11.9 µM).
Work on `O=C(c1ccc(Cl)cc1)c1cc(NC(=O)c2cc(I)cc(I)c2O)ccc1Cl` yielded an MIC (Staphylococcus aureus [1]) of no more than 0.03 µg/mL, an MIC (Bacillus subtilis) of less than 0.03 µg/mL and an MIC (Escherichia coli) of 8 µg/mL (≈ 12.5 µM). It also gave an MIC (Pseudomonas aeruginosa) of 16 µg/mL (≈ 25.1 µM), an MIC (Acinetobacter baumannii) of 16 µg/mL (≈ 25.1 µM) and an MIC [2] of 16 µg/mL (≈ 25.1 µM). It also gave an MIC (Serratia marcescens) of 16 µg/mL (≈ 25.1 µM), an MIC [3] of 0.5 µg/mL (≈ 0.784 µM) and an IC90 [4] of 100 µM. The MIC (Staphylococcus aureus [5]) was no more than 0.03 µg/mL, the MIC (Staphylococcus aureus [6]) was 4 µg/mL (≈ 6.27 µM) and the MIC (Staphylococcus aureus [7]) was no more than 2 µg/mL.

— ChEMBL document CHEMBL1629439, “High-throughput identification of antibacterials against methicillin-resistant Staphylococcus aureus (MRSA) and the transglycosylase” (Bioorg Med Chem, 2010)
